Compounds with a hit are over-represented: about 1.8% of the library has one in this group of screens.
EphB4 ephrin blk: EphB4-ephrin-B2 interaction antagonists, primary screen, biochemical, TNYL-RAW peptide probe, fluorescence polarization; EphB4 LBD / TNYL-RAW-Alexa532 peptide; hit rate 0.15% among 97,000; inhibition, % at 7 µM; AID 720, 2007; Ephrin type-B receptor 4 (Homo sapiens), P54760;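 active means inhibition above the screen-wide mean inhibition plus 3 SD, cut at about 15% in these data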
Rev-RRE block: HIV-1 Rev-RRE binding inhibitors, primary screen, biochemical, FRET, protein-RNA interaction | P05866 | Rev peptide-RRE RNA binding | inhibition, % at 8 µM | hit rate 0.79% among 97,000 | AID 704, 2007;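 active means inhibition above the screen-wide mean plus 3 SD, cut at about 35% in these data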
Target sequence (P05866 whole entry, looked up): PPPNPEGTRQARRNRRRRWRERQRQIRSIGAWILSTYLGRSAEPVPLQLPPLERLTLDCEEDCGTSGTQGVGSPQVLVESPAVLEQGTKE
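Assay system: labelled RRE RNA duplex and labelled Rev peptide / Medium: HEPES pH 7.5 salt buffer with EDTA / Reagent: labelled Rev peptide / Schedule: 5 + 15 min at 25 °C / Signal: FRET, excitation 480 nm, emission 540 nm donor and 671 nm acceptor / Benchmarks: DMSO and neomycin B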
LYP inh 2: PTPN22 phosphatase inhibitors, primary screen, biochemical, DiFMUP fluorescence, 2 µM; Tyrosine-protein phosphatase non-receptor type 22 (Homo sapiens), Q9Y2R2; recombinant LYP catalytic domain; inhibition, % at 2 µM; hit rate 0.21% among 96,000; AID 640, 2007;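 active means inhibition at 2 µM at or above a set limit, the screen mean plus 3 SD, cut at about 24% in these data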
PLK1 inh: human PLK1 kinase inhibitors, primary screen, biochemical, TR-FRET. Serine/threonine-protein kinase PLK1 (Homo sapiens), P53350. recombinant PLK1 kinase, TR-FRET peptide phosphorylation. inhibition, % at 10 µM. hit rate 0.53% among 97,000;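 active means inhibition of 50% or more in the single-concentration screen; inactive means inhibition below 50%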
Target sequence (P53350 whole entry, looked up): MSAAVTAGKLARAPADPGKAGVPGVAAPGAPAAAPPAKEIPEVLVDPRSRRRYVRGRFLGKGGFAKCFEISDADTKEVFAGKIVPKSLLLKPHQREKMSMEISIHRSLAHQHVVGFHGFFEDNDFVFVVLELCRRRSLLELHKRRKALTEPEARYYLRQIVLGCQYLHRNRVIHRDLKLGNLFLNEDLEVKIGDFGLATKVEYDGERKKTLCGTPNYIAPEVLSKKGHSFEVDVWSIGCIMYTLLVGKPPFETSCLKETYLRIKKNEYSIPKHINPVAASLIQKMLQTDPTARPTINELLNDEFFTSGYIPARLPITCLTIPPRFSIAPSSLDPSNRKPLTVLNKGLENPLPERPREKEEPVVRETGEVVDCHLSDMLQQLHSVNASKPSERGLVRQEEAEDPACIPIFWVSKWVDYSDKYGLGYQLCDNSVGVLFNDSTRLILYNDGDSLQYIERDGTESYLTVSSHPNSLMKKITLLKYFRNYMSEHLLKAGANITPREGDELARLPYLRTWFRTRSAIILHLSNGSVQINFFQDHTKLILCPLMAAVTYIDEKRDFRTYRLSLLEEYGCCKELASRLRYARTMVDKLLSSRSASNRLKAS
PTPN22 act: LYP phosphatase activators, primary screen, biochemical, DiFMUP fluorescence, 2 µM. Tyrosine-protein phosphatase non-receptor type 22 (Homo sapiens), Q9Y2R2. recombinant LYP; 0 = plate median, 100 = signal doubled. activation, % at 2 µM. hit rate 0.11% among 96,000. AID 697, 2007;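 active means activation at 2 µM above a set limit, the mean plus 5 SD, cut at about 37% in these data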
Plk1 PBD FP: Plk1 polo box domain binding inhibitors, primary screen, biochemical, fluorescence polarization; Serine/threonine-protein kinase PLK1 (Homo sapiens), P53350; Plk1 PBD phosphopeptide binding; inhibition, %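 (tested at about 20 µM)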; hit rate 0.13% among 97,000; in the data active means inhibition above about 34%, passing the limit was not always enough
Of the large screens only hits and unclear results are named; the others gave an inactive call; [ ] = remark or other dose.

O=C(CN1C(=O)NC2(CCCC2)C1=O)NCCC1=CCCCC1	EphB4 ephrin blk 16
Cc1ccc(N(CC(=O)NC2CCCC2)C(=O)CCCC(=O)Nc2ccccn2)cc1C	PLK1 inh 58
O=C(CCc1ccccc1)NNC(=S)NC(=O)c1ccc(Cl)cc1	none
O=c1oc(/C=C/c2ccccc2)nc2sc3c(c12)CCC3	Rev-RRE block 38
CCOC(=O)CCSc1nc(C)cc(C(F)(F)F)c1C#N	Rev-RRE block 80
Cc1cnc(N)c2c(=O)oc3ccccc3c12	PLK1 inh 52 (no result: LYP inh 2, PTPN22 act)
Cn1c(-c2c(N)n(C3CCCC3)c3nc4ccccc4nc23)nc2ccccc21	Rev-RRE block 58
CCc1ccc(-n2c(=O)c3c(C)c(C(=O)N(C)C)sc3n(CC(=O)NCc3ccco3)c2=O)cc1	none
O=C(CSc1nc2ccccc2c(=O)[nH]1)N1CCN(S(=O)(=O)c2ccccc2)CC1	none
CCn1c(=O)c2cc(S(=O)(=O)NC3CCCCC3)ccc2n(CC)c1=O	none
Cc1ccc(C)c(N(CC(=O)NC2CCCCC2)C(=O)CCC(=O)Nc2ccccn2)c1	none
O=C(Nc1cc(Cl)cc(Cl)c1)c1cnn2cccnc12	none
CC(C)(C)CC(=O)NC(=S)NCCc1ccccc1	none
CCn1c(=O)cc(SCC(=O)Nc2ccc3c(c2)OCO3)c2ccccc21	none
COCCCn1c(N)c(-c2nc3ccccc3n2C)c2nc3ccccc3nc21	Rev-RRE block 58
CCc1ccc(/C(C)=N\Nc2ccc([N+](=O)[O-])cc2)cc1	Rev-RRE block 52
Cc1[nH]c(=O)[nH]c(=O)c1S(=O)(=O)N1c2ccc(F)cc2CCC1C (stereo not drawn)	none
N#CCCn1cc(C(CC(=O)c2ccc(Br)cc2)C(=O)O)c2ccccc21 (stereo not drawn)	PLK1 inh 56 (no result: LYP inh 2, PTPN22 act)
CN1CCc2c(sc3c2C(=O)NC(c2ccco2)N3)C1 (stereo not drawn)	none
CCCSc1nc(C)cc(C)c1C(N)=O	none
CC(=O)c1sc2nc(-c3cccs3)ccc2c1N	none
COc1cccc(C2C3CN(C)CC=C3C(C#N)=C(N)C2(C#N)C#N)c1OC (stereo not drawn)	Rev-RRE block 85[fluorescence artefact?]
O=C(COc1ccccc1Br)N1CCN(c2ccccc2)CC1	none
CCCc1cc(SCC(=O)Nc2c(C)n(C)n(-c3ccccc3)c2=O)n2c(nc3ccccc32)c1C#N	Rev-RRE block 41
Cn1c(-c2c(N)n(CCCc3ccccc3)c3nc4ccccc4nc23)nc2ccccc21	Rev-RRE block 45
COc1ccc2c(c1OC)C(=O)OC2CC(=O)c1ccc(O)c(O)c1 (stereo not drawn)	none
Cc1cccnc1Nc1nc(-c2ccc(O)cc2O)cs1	none
Cc1cc(O)ccc1Nc1nc2ccccc2nc1Nc1ccc(O)cc1C	none
CN(/C(=N\S(=O)(=O)c1ccccc1)C(F)(F)F)c1ccccc1	Rev-RRE block 37
CCOC(=O)CSC(C)C(=O)Nc1nnc(C(C)C)s1 (stereo not drawn)	PLK1 inh 64 (no result: LYP inh 2, PTPN22 act)
CCCn1c(N2CCN(CC(=O)c3c[nH]c4ccccc34)CC2)nc2c1c(=O)[nH]c(=O)n2C	none
O=C(Nc1cccc(Cl)c1)c1cnn2cccnc12	PLK1 inh 60
CC1CCN(C(=O)CSc2nnc(-c3cc4ccccc4cc3O)n2Cc2ccco2)CC1	none
COCCNC(=O)c1cc2oc3ccccc3c2n1C	none
O=c1c(/C=C(\O)c2ccccc2)nc2ccccc2n1-c1ccccc1	Rev-RRE block 98[fluorescence artefact?]
C=CCOc1cccc(C2C(C(=O)c3ccc(C)o3)=C(O)C(=O)N2c2nccs2)c1 (stereo not drawn)	Rev-RRE block 78
CCN1CCc2c(sc(N)c2C(N)=O)C1	Rev-RRE block 63
Cc1nn(-c2ccccc2)c2c1C(c1ccccc1)C(C#N)=C(N)O2 (stereo not drawn)	none
COC(=O)C1=C(N)c2c(F)cccc2C1(C#N)c1ccc(F)cc1 (stereo not drawn)	none
N#CC1=C(N)Oc2cc(Nc3ccccc3)ccc2C1c1ccncc1 (stereo not drawn)	none
COc1ccc(/C=C/C(=O)c2ccc(NC(=O)c3cccs3)cc2)cc1OC	none
N#Cc1c(N2CCCCC2)nc(N2CCCCC2)c2c1CCN(Cc1ccccc1)C2	none
Cc1noc(C)c1S(=O)(=O)N(C)CC(=O)Nc1ccc(F)cc1	none
Cc1nc2ccccc2n1-c1ccccc1	none
O=c1[nH]ncc2c3ccccc3n(Cc3ccc(F)cc3)c12	PLK1 inh 52
COc1cccc(C2C(C(=O)c3ccc(C)o3)=C(O)C(=O)N2CCCN(C)C)c1 (stereo not drawn)	none
COC(=O)c1c(NC(=O)CSc2n[nH]c(N)n2)sc(C)c1C	none
CCOC(=O)C1CCN(C(=O)CN(c2ccc(OC)cc2)S(=O)(=O)c2c(C)noc2C)CC1	none
O=C(CN1CCOCC1)N1CCN(C(=O)CN2CCOCC2)CC1	none
CCc1c(C)sc(NC(=O)CC#N)c1C#N	Rev-RRE block 37
Cc1cc(C)c(C)c(S(=O)(=O)NCc2ccc(C(=O)N3CCCCC3)cc2)c1C	none
Cc1cc2c(c(=O)o1)C1(C(=O)N(CC(=O)O)c3ccccc31)C(C#N)=C(N)O2 (stereo not drawn)	Rev-RRE block 49
CCn1nc(-c2ccccc2)c2nc3ccccc3nc21	Rev-RRE block 90[fluorescence artefact?]
Nc1cc(N)c(OCC(F)(F)F)cc1OCC(F)(F)F	Rev-RRE block 68
O=C1c2ccccc2-c2onc3ccc(NCCCn4ccnc4)c1c23	EphB4 ephrin blk 107[fluorescence artefact?], Rev-RRE block 137[fluorescence artefact?], PLK1 inh 68
COc1ccc2oc(=N)c(C(=O)Nc3ccccc3)cc2c1	none
COc1ccccc1NC(=O)c1sc2nc(-c3ccco3)ccc2c1N	none
CC1=CC(C#N)(C#N)C(C#N)(C#N)C(c2ccccc2)N1 (stereo not drawn)	Rev-RRE block 52
Cn1c(=O)c2c(ncn2Cc2ccccc2)n(C)c1=O	none
Cc1nc(NC(=O)c2ccc(Cl)cc2)sc1-c1csc(Nc2cccc(F)c2)n1	none
COc1ccc(OCCCC(=O)Nc2cc([N+](=O)[O-])ccc2C)cc1	none
COc1ccccc1N=c1oc2cc(O)ccc2cc1C(N)=O	Rev-RRE block 63
N#CC1=C(N)C(C#N)(C#N)C(c2ccncc2)C2CN(C(=O)OCc3ccccc3)CC=C12 (stereo not drawn)	none
Cc1nc(S/C(=C/c2ccc(-c3cccc(Cl)c3)o2)C(=O)O)n[nH]1	LYP inh 2 24
CCn1nccc1C(=O)Nc1ccc(Cl)cn1	none
CCN(CC)c1ccc(/C=C/c2nc3ccccc3s2)cc1	Rev-RRE block 123[fluorescence artefact?]
Cc1ccc2oc3nc(C)c(C(=O)Nc4cccc(C(F)(F)F)c4)cc3c(=O)c2c1	LYP inh 2 31

Screening data deposited in PubChem by several laboratories.
